In ChEMBL document CHEMBL1122840, “SAR studies in the field of calcium(II) antagonists. Effect of modifications at the tetrasubstituted carbon of verapamil-like compounds” (1985):

Tests used:
Cavia porcellus [1] = species: Cavia porcellus; experiment: Heart rate of isolated guinea pig heart at dose 0.05 (ug/heart); format: functional
Procedure, shortened: (§1)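 Rate was derived from the left ventricular pressure tracing of the perfused heart. Drug dissolved in perfusion liquid was given as a 1-min side-arm injection into the aortic inflow cannula after 30-min stabilization, at constant volume. Six preparations per compound; values expressed as mean, SE and percent of basal for each dose.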

Cavia porcellus [2] = species: Cavia porcellus; experiment: Heart rate of isolated guinea pig heart at dose 5 (ug/heart); format: functional; procedure, shortened: as §1
Cavia porcellus [3] = species: Cavia porcellus; experiment: Coronary perfusion pressure of isolated guinea pig heart at dose 0.005 (ug/heart); format: functional
Procedure, shortened: (§2)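 Heart perfused via an aortic inflow cannula; coronary perfusion pressure was recorded in that cannula with a pressure transducer. After 30-min stabilization, drug dissolved in perfusion liquid was injected through a side arm over 1 min, at constant volume. Six preparations per compound; mean, SE and percent of basal value were calculated for each dose.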

Cavia porcellus [4] = species: Cavia porcellus; experiment: Coronary perfusion pressure of isolated guinea pig heart at dose 0.5 (ug/heart); format: functional; procedure, shortened: as §2
Cavia porcellus [5] = species: Cavia porcellus; experiment: Left ventricular pressure of isolated guinea pig heart at dose 5 (ug/heart); format: functional, Cardiac ventricle
Procedure, shortened: (§3)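 Perfused heart, 30-min stabilization, then a 1-min constant-volume injection of drug dissolved in perfusion liquid via a side arm of the aortic inflow cannula. Six preparations per compound; mean, SE and percent of basal value were calculated for each dose.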

Cavia porcellus [6] = species: Cavia porcellus; experiment: Heart rate of isolated guinea pig heart at dose 0.005 (ug/heart); format: functional; procedure, shortened: as §1
Cavia porcellus [7] = species: Cavia porcellus; experiment: Heart rate of isolated guinea pig heart at dose 0.5 (ug/heart); format: functional; procedure, shortened: as §1
Cavia porcellus [8] = species: Cavia porcellus; experiment: Coronary perfusion pressure of isolated guinea pig heart at dose 0.05 (ug/heart); format: functional; procedure, shortened: as §2
Cavia porcellus [9] = species: Cavia porcellus; experiment: Coronary perfusion pressure of isolated guinea pig heart at dose 5 (ug/heart); format: functional; procedure, shortened: as §2
Cavia porcellus [10] = species: Cavia porcellus; experiment: Left ventricular pressure of isolated guinea pig heart at dose 0.05 (ug/heart); format: functional, Cardiac ventricle; procedure, shortened: as §3
Cavia porcellus [11] = species: Cavia porcellus; experiment: Left ventricular pressure of isolated guinea pig heart at dose 0.5 (ug/heart); format: functional, Cardiac ventricle; procedure, shortened: as §3
Cavia porcellus [12] = species: Cavia porcellus; experiment: Left ventricular pressure of isolated guinea pig heart at dose 0.005 (ug/heart); format: functional, Cardiac ventricle; procedure, shortened: as §3
Cavia porcellus [13] = species: Cavia porcellus; experiment: Coronary perfusion pressure of isolated guinea pig heart at dose 5 ug/heart); format: functional; procedure, shortened: as §2

COc1ccc(CCN(C)CCCC(c2ccccc2)(c2ccccc2)C(C)C)cc1OC.O=C(O)C(=O)O
HR (Cavia porcellus [1]): 154.7 beats min-1 | HR (Cavia porcellus [2]): 150.7 beats min-1 | CPP (Cavia porcellus [3]): 46.3 mmHg | CPP (Cavia porcellus [4]): 49.3 mmHg | LVP (Cavia porcellus [5]): 65.3 mmHg | HR (Cavia porcellus [6]): 155.3 beats min-1 | HR (Cavia porcellus [7]): 150 beats min-1 | CPP (Cavia porcellus [8]): 50 mmHg | CPP (Cavia porcellus [9]): 49.3 mmHg | LVP (Cavia porcellus [10]): 65.3 mmHg | LVP (Cavia porcellus [11]): 66.7 mmHg | LVP (Cavia porcellus [12]): 74.3 mmHg

COc1ccc(CCN(C)CCC=C2c3ccccc3-c3ccccc32)cc1OC.O=C(O)C(=O)O
HR (Cavia porcellus [1]): 210 beats min-1 | HR (Cavia porcellus [2]): 208 beats min-1 | CPP (Cavia porcellus [3]): 50 mmHg | CPP (Cavia porcellus [4]): 51 mmHg | LVP (Cavia porcellus [5]): 54 mmHg | HR (Cavia porcellus [6]): 210 beats min-1 | HR (Cavia porcellus [7]): 208 beats min-1 | CPP (Cavia porcellus [8]): 50 mmHg | CPP (Cavia porcellus [9]): 51 mmHg | LVP (Cavia porcellus [10]): 53 mmHg | LVP (Cavia porcellus [11]): 54 mmHg | LVP (Cavia porcellus [12]): 53 mmHg

COc1ccc(CCN(C)CCC=C(c2ccccc2)c2ccccc2)cc1OC.O=C(O)C(=O)O
HR (Cavia porcellus [1]): 150 beats min-1 | HR (Cavia porcellus [2]): 150 beats min-1 | CPP (Cavia porcellus [3]): 48 mmHg | CPP (Cavia porcellus [4]): 47.3 mmHg | LVP (Cavia porcellus [5]): 75.7 mmHg | HR (Cavia porcellus [6]): 150 beats min-1 | HR (Cavia porcellus [7]): 150 beats min-1 | CPP (Cavia porcellus [8]): 51 mmHg | CPP (Cavia porcellus [9]): 47.3 mmHg | LVP (Cavia porcellus [10]): 75.3 mmHg | LVP (Cavia porcellus [11]): 75.7 mmHg | LVP (Cavia porcellus [12]): 75.7 mmHg

COc1ccc(CCN(C)C/C=C/C2(C(C)C)c3ccccc3-c3ccccc32)cc1OC.O=S(=O)(O)O
HR (Cavia porcellus [1]): 177.8 beats min-1 | HR (Cavia porcellus [2]): 176.6 beats min-1 | CPP (Cavia porcellus [3]): 83.8 mmHg | CPP (Cavia porcellus [4]): 77 mmHg | LVP (Cavia porcellus [5]): 43.2 mmHg | HR (Cavia porcellus [6]): 182.6 beats min-1 | HR (Cavia porcellus [7]): 180.6 beats min-1 | CPP (Cavia porcellus [8]): 82.4 mmHg | CPP (Cavia porcellus [9]): 74.4 mmHg | LVP (Cavia porcellus [10]): 43.2 mmHg | LVP (Cavia porcellus [11]): 44 mmHg | LVP (Cavia porcellus [12]): 43.2 mmHg

COc1ccc(CCN(C)CCCC2c3ccccc3-c3ccccc32)cc1OC.O=C(O)C(=O)O
HR (Cavia porcellus [1]): 150 beats min-1 | HR (Cavia porcellus [2]): 149.3 beats min-1 | CPP (Cavia porcellus [3]): 52 mmHg | CPP (Cavia porcellus [4]): 56 mmHg | LVP (Cavia porcellus [5]): 89.3 mmHg | HR (Cavia porcellus [6]): 150 beats min-1 | HR (Cavia porcellus [7]): 150 beats min-1 | CPP (Cavia porcellus [8]): 52 mmHg | CPP (Cavia porcellus [9]): 51.3 mmHg | LVP (Cavia porcellus [10]): 89.5 mmHg | LVP (Cavia porcellus [11]): 91.2 mmHg | LVP (Cavia porcellus [12]): 88.5 mmHg

COc1ccc(CCN(C)CCCC2(C#N)c3ccccc3-c3ccccc32)cc1OC.[O-][Cl+3]([O-])([O-])O
HR (Cavia porcellus [1]): 208 beats min-1 | CPP (Cavia porcellus [13]): 43.8 mmHg | HR (Cavia porcellus [2]): 194.8 beats min-1 | CPP (Cavia porcellus [3]): 47.7 mmHg | CPP (Cavia porcellus [4]): 45 mmHg | LVP (Cavia porcellus [5]): 38.5 mmHg | HR (Cavia porcellus [6]): 213 beats min-1 | HR (Cavia porcellus [7]): 203 beats min-1 | CPP (Cavia porcellus [8]): 45.2 mmHg | LVP (Cavia porcellus [10]): 41.8 mmHg | LVP (Cavia porcellus [11]): 38.7 mmHg | LVP (Cavia porcellus [12]): 47.2 mmHg

COc1ccc(CCN(C)CCCC(C#N)(c2ccccc2)c2ccccc2)cc1OC.[O-][Cl+3]([O-])([O-])O
HR (Cavia porcellus [1]): 160.2 beats min-1 | HR (Cavia porcellus [2]): 158.3 beats min-1 | CPP (Cavia porcellus [3]): 73 mmHg | CPP (Cavia porcellus [4]): 71.2 mmHg | LVP (Cavia porcellus [5]): 26.8 mmHg | HR (Cavia porcellus [6]): 162 beats min-1 | HR (Cavia porcellus [7]): 159.8 beats min-1 | CPP (Cavia porcellus [8]): 72.6 mmHg | CPP (Cavia porcellus [9]): 68.7 mmHg | LVP (Cavia porcellus [10]): 28.6 mmHg | LVP (Cavia porcellus [11]): 27.8 mmHg | LVP (Cavia porcellus [12]): 31.6 mmHg

COc1ccc(CCN(C)CCCC(c2ccccc2)c2ccccc2)cc1OC.O=C(O)C(=O)O
HR (Cavia porcellus [1]): 152 beats min-1 | HR (Cavia porcellus [2]): 152 beats min-1 | CPP (Cavia porcellus [3]): 48 mmHg | CPP (Cavia porcellus [4]): 48.7 mmHg | LVP (Cavia porcellus [5]): 66.7 mmHg | HR (Cavia porcellus [6]): 152 beats min-1 | HR (Cavia porcellus [7]): 152 beats min-1 | CPP (Cavia porcellus [8]): 48 mmHg | CPP (Cavia porcellus [9]): 47.3 mmHg | LVP (Cavia porcellus [10]): 67.5 mmHg | LVP (Cavia porcellus [11]): 67.4 mmHg | LVP (Cavia porcellus [12]): 67.5 mmHg

COc1ccc(CCN(C)CCCC2(C(C)C)c3ccccc3-c3ccccc32)cc1OC.O=S(=O)(O)O
HR (Cavia porcellus [1]): 209 beats min-1 | HR (Cavia porcellus [2]): 204.4 beats min-1 | CPP (Cavia porcellus [3]): 76.4 mmHg | CPP (Cavia porcellus [4]): 78.4 mmHg | LVP (Cavia porcellus [5]): 36 mmHg | HR (Cavia porcellus [6]): 211 beats min-1 | HR (Cavia porcellus [7]): 207 beats min-1 | CPP (Cavia porcellus [8]): 78.6 mmHg | CPP (Cavia porcellus [9]): 78.4 mmHg | LVP (Cavia porcellus [10]): 38 mmHg | LVP (Cavia porcellus [11]): 37 mmHg | LVP (Cavia porcellus [12]): 38.4 mmHg

COc1ccc(CCN(C)CCCC2(C#N)c3ccccc3-c3ccccc32)cc1OC.O=C(O)C(=O)O
HR (Cavia porcellus [1]): 209.7 beats min-1 | HR (Cavia porcellus [2]): 205 beats min-1 | CPP (Cavia porcellus [3]): 44.2 mmHg | CPP (Cavia porcellus [4]): 42 mmHg | LVP (Cavia porcellus [5]): 39.5 mmHg | HR (Cavia porcellus [6]): 211.5 beats min-1 | HR (Cavia porcellus [7]): 206 beats min-1 | CPP (Cavia porcellus [8]): 42 mmHg | CPP (Cavia porcellus [9]): 41.2 mmHg | LVP (Cavia porcellus [10]): 41.7 mmHg | LVP (Cavia porcellus [11]): 41.3 mmHg | LVP (Cavia porcellus [12]): 43.3 mmHg

COc1ccc(CCN(C)CCCC(C#N)(c2ccc(OC)c(OC)c2)C(C)C)cc1OC (configuration not stated) [VERAPAMIL]
HR (Cavia porcellus [1]): 203.8 beats min-1 | HR (Cavia porcellus [2]): 188 beats min-1 | CPP (Cavia porcellus [3]): 51.7 mmHg | CPP (Cavia porcellus [4]): 49.7 mmHg | LVP (Cavia porcellus [5]): 13 mmHg | HR (Cavia porcellus [6]): 210 beats min-1 | HR (Cavia porcellus [7]): 200.3 beats min-1 | CPP (Cavia porcellus [8]): 50.3 mmHg | CPP (Cavia porcellus [9]): 48.8 mmHg | LVP (Cavia porcellus [10]): 24 mmHg | LVP (Cavia porcellus [11]): 21.5 mmHg | LVP (Cavia porcellus [12]): 25.7 mmHg
